Active and inactive are the calls of the source. The rule behind the calls is not given here.
Key:
[1] = test system: Protein cereblon/Epidermal growth factor receptor (Homo sapiens), P00533+Q96SW2 [UNDEFINED MUTATION]; assay: Reversible protac activity at CRBN/EGFR exon 19 deletion mutant in human HCC827 cells assessed as recovery of EGFR degradation at 100 nM preincubated for 12 hrs followed by compound washout and measured after 24 hrs by Western blot analysis; format: cell-based
Outline: (§1)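 Cells were serum-starved 8 h, then given degrader for 12 h. They were washed three times with PBS and harvested at the indicated time points after washout. EGFR, p-EGFR and p-AKT were read by Western blot.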

HCC827 [2] = assay: Effect on AKT level in human HCC827 cells up to 10 uM treated 8 hrs post serum starvation measured after 16 hrs by Western blot analysis; format: ADME, cell-based; conditions: hcc827, 16 h
[3] = test system: Protein cereblon/Epidermal growth factor receptor (Homo sapiens), P00533+Q96SW2 [L858R]; assay: Protac activity at CRBN/EGFR L858R mutant in human H3255 cells assessed as induction of EGFR degradation at 100 nM treated 8 hrs post serum starvation by Western blot analysis; format: cell-based; conditions: TDE = time-dependent effect
Outline: (§2)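 After 8 h serum starvation, cells got 100 nM degrader and were collected at serial time points for Western blot of EGFR and downstream signaling.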

HCC827 [4] = assay: Down regulation of NELFE expression in human HCC827 cells at 100 nM measured after 16 hrs by LC-MS analysis; format: functional, cell-based
Outline: (§3)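 HCC-827 cells serum-starved 8 h, then treated at 100 nM for 16 h. Collected for label-free quantitative LC–MS proteomics; LFQ intensity compared between treated and control groups; three independent experiments.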

[5] = test system: Protein cereblon/Epidermal growth factor receptor (Homo sapiens), P00533+Q96SW2 [L858R]; assay: Protac activity at CRBN/EGFR L858R mutant in human H3255 cells assessed as reduction in AKT phosphorylation up to 10 uM treated 8 hrs post serum starvation measured after 16 hrs by Western blot analysis; format: cell-based
Outline: (§4)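 Cultured to 80% confluence in RPMI/1640 with 20% FBS at 37 °C and 5% CO2, then switched to serum-free medium for 8 h. Degraders were added over a concentration range up to 10 μM for 16 h, with gefitinib at 1 μM as reference. Lysates in Laemmli buffer were immunoblotted for EGFR, p-EGFR and p-AKT. DC50 came from band quantification by nonlinear regression (variable slope).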

NCI-H3255 = assay: Effect on AKT level in human H3255 cells up to 10 uM treated 8 hrs post serum starvation measured after 16 hrs by Western blot analysis; format: ADME, cell-based; conditions: nci-h3255, 16 h
[6] = test system: Protein cereblon/Epidermal growth factor receptor (Homo sapiens), P00533+Q96SW2 [UNDEFINED MUTATION]; assay: Reversible protac activity at CRBN/EGFR exon 19 deletion mutant in human HCC827 cells assessed as recovery of AKT phosphorylation at 100 nM preincubated for 12 hrs followed by compound washout and measured after 48 hrs by Western blot analysis
[7] = test system: Protein cereblon/Epidermal growth factor receptor (Homo sapiens), P00533+Q96SW2 [L858R]; assay: Protac activity at CRBN/EGFR L858R mutant in human H3255 cells assessed as induction of EGFR degradation at 100 nM measured after 8 hrs in presence of neddylation inhibitor MLN4924 by Western blot analysis; format: cell-based
[8] = test system: Protein cereblon/Epidermal growth factor receptor (Homo sapiens), P00533+Q96SW2 [L858R]; assay: Protac activity at CRBN/EGFR L858R mutant in human H3255 cells assessed as induction of EGFR degradation at 100 nM measured after 8 hrs in presence of CRBN E3 ligase binder thalidomide by Western blot analysis; format: cell-based
[9] = Cmax in Swiss albino mouse at 50 mg/kg, ip measured after 8 hrs; format: ADME, organism-based; set-up: dose 50 mg/kg, route intraperitoneal; conditions: in vivo
HCC827 [10] = assay: Up regulation of HMGCS1 expression in human HCC827 cells at 100 nM measured after 16 hrs by LC-MS analysis; format: functional, cell-based; outline: as §3
[11] = Toxicity in Swiss albino mouse assessed as clinical changes at 50 mg/kg, ip; format: organism-based; conditions: in vivo
[12] = test system: Protein cereblon/Epidermal growth factor receptor (Homo sapiens), P00533+Q96SW2 [L858R]; assay: Protac activity at CRBN/EGFR L858R mutant in human H3255 cells assessed as induction of EGFR degradation at 0.1 to 1 uM incubated for 8 hrs in absence of FBS by Western blot analysis; format: cell-based
[13] = test system: Protein cereblon/Epidermal growth factor receptor (Homo sapiens), P00533+Q96SW2 [UNDEFINED MUTATION]; assay: Protac activity at CRBN/EGFR exon 19 deletion mutant in human HCC827 cells assessed as induction of EGFR degradation at 100 nM treated 8 hrs post serum starvation measured after 12 hrs by Western blot analysis relative to control; format: cell-based; outline: as §2
[14] = test system: Protein cereblon/Epidermal growth factor receptor (Homo sapiens), P00533+Q96SW2 [UNDEFINED MUTATION]; assay: Protac activity at CRBN/EGFR exon 19 deletion mutant in human HCC827 cells assessed as induction of EGFR degradation at 100 nM measured after 16 hrs by LC-MS analysis relative to control; format: cell-based
[15] = test system: Protein cereblon/Epidermal growth factor receptor (Homo sapiens), P00533+Q96SW2 [L858R]; assay: Protac activity at CRBN/EGFR L858R mutant in human H3255 cells assessed as induction of EGFR degradation at 10 uM treated 8 hrs post serum starvation measured after 16 hrs by Western blot analysis; format: cell-based; outline: as §4
[16] = test system: Protein cereblon/Epidermal growth factor receptor (Homo sapiens), P00533+Q96SW2 [L858R]; assay: Reversible protac activity at CRBN/EGFR L858R mutant in human H3255 cells assessed as recovery of EGFR degradation at 100 nM preincubated for 12 hrs followed by compound washout and measured up to 48 hrs by Western blot analysis; format: cell-based; outline: as §1
[17] = test system: Protein cereblon/Epidermal growth factor receptor (Homo sapiens), P00533+Q96SW2 [L858R]; assay: Protac activity at CRBN/EGFR L858R mutant in human H3255 cells assessed as reduction in AKT phosphorylation at 100 nM treated 8 hrs post serum starvation by Western blot analysis; format: cell-based; conditions: TDE = time-dependent effect; outline: as §2
[18] = test system: Protein cereblon/Epidermal growth factor receptor (Homo sapiens), P00533+Q96SW2 [UNDEFINED MUTATION]; assay: Protac activity at CRBN/EGFR exon 19 deletion mutant in human HCC827 cells assessed as induction of EGFR degradation at 0.1 to 1 uM incubated for 8 hrs in absence of FBS by Western blot analysis; format: cell-based
[19] = test system: Protein cereblon/Epidermal growth factor receptor (Homo sapiens), P00533+Q96SW2 [UNDEFINED MUTATION]; assay: Protac activity at CRBN/EGFR exon 19 deletion mutant in human HCC827 cells assessed as time required to induce 50% EGFR degradation at 100 nM treated 8 hrs post serum starvation by Western blot analysis; format: cell-based; outline: as §2
[20] = test system: Protein cereblon/Epidermal growth factor receptor (Homo sapiens), P00533+Q96SW2 [UNDEFINED MUTATION]; assay: Protac activity at CRBN/EGFR exon 19 deletion mutant in human HCC827 cells assessed as induction of EGFR degradation at >=50 nM treated 8 hrs post serum starvation measured after 16 hrs by Western blot analysis relative to control; format: cell-based; outline: as §4
[21] = test system: Protein cereblon/Epidermal growth factor receptor (Homo sapiens), P00533+Q96SW2 [L858R]; assay: Protac activity at CRBN/EGFR L858R mutant in human H3255 cells assessed as induction of EGFR degradation treated 8 hrs post serum starvation measured after 16 hrs by Western blot analysis; format: cell-based
[22] = test system: Protein cereblon/Epidermal growth factor receptor (Homo sapiens), P00533+Q96SW2 [UNDEFINED MUTATION]; assay: Reversible protac activity at CRBN/EGFR exon 19 deletion mutant in human HCC827 cells assessed as recovery of EGFR phosphorylation at 100 nM preincubated for 12 hrs followed by compound washout and measured after 24 hrs by Western blot analysis; format: cell-based; outline: as §1
[23] = test system: Protein cereblon/Epidermal growth factor receptor (Homo sapiens), P00533+Q96SW2 [UNDEFINED MUTATION]; assay: Protac activity at CRBN/EGFR exon 19 deletion mutant in human HCC827 cells assessed as induction of EGFR degradation at up to 1 uM treated 8 hrs post serum starvation measured after 16 hrs by Western blot analysis; format: cell-based
[24] = test system: Protein cereblon/Epidermal growth factor receptor (Homo sapiens), P00533+Q96SW2 [L858R]; assay: Protac activity at CRBN/EGFR L858R mutant in human H3255 cells assessed as reduction in EGFR autophosphorylation up to 10 uM treated 8 hrs post serum starvation measured after 16 hrs by Western blot analysis; format: cell-based; outline: as §4
[25] = test system: Protein cereblon/Epidermal growth factor receptor (Homo sapiens), P00533+Q96SW2 [UNDEFINED MUTATION]; assay: Protac activity at CRBN/EGFR exon 19 deletion mutant in human HCC827 cells assessed as reduction in AKT phosphorylation up to 10 uM treated 8 hrs post serum starvation measured after 16 hrs by Western blot analysis; format: cell-based; outline: as §4

Chain of Protein cereblon/Epidermal growth factor receptor (Homo sapiens), P00533+Q96SW2 [UNDEFINED MUTATION] (P00533 whole entry, looked up, stated change not applied): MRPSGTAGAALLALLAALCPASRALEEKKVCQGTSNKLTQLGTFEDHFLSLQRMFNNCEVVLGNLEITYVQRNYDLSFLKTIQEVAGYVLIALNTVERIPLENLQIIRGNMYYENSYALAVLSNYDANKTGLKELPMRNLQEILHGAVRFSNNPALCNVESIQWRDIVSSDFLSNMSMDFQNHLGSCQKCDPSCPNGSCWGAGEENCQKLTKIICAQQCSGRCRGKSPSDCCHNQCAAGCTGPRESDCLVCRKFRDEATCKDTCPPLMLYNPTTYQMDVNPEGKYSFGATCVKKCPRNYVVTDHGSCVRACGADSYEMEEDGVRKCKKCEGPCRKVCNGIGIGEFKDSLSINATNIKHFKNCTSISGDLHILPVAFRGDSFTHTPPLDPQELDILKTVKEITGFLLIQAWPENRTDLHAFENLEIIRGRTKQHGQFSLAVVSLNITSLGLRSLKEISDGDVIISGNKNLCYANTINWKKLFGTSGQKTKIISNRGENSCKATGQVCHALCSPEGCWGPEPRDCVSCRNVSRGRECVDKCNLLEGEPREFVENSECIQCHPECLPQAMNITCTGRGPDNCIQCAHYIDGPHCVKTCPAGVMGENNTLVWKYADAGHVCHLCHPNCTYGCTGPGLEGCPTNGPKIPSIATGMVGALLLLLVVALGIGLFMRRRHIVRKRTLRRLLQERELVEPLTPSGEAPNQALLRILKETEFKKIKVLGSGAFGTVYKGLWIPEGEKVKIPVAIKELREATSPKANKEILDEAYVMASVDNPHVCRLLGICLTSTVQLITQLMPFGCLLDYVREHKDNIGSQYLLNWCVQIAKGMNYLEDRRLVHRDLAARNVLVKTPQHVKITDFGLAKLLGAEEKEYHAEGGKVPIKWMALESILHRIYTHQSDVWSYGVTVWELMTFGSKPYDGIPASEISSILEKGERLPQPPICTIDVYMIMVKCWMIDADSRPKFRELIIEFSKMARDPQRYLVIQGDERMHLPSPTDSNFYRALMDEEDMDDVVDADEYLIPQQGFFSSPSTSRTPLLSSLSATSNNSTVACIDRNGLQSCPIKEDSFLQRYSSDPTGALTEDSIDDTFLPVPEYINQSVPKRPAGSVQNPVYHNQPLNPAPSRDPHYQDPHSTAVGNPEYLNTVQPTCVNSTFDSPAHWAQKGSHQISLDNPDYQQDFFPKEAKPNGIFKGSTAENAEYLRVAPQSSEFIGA
Chain of Protein cereblon/Epidermal growth factor receptor (Homo sapiens), P00533+Q96SW2 [UNDEFINED MUTATION] (Q96SW2 whole entry, looked up, stated change not applied): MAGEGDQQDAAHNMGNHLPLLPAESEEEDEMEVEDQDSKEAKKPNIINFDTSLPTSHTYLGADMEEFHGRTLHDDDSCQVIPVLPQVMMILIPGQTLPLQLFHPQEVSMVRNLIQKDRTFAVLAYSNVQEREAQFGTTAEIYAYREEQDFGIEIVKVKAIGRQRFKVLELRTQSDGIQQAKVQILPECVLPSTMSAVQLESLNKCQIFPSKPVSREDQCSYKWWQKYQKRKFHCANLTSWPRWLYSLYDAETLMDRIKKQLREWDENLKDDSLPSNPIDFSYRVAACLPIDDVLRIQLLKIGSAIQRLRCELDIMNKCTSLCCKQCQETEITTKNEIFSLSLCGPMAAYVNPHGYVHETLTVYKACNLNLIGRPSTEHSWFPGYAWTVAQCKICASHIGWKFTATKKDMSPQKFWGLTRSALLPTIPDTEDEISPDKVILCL

COc1cc2ncnc(Nc3ccc(F)c(Cl)c3)c2cc1OCCCN1CCN(CCC(=O)NCCCCCCCCOc2cccc3c2C(=O)N(C2CCC(=O)NC2=O)C3=O)CC1 (stereo unspecified)
Activity [1]: Active | Activity (HCC827 [2]): Non-Toxic | Activity [3]: Tde | Activity (HCC827 [4]): Active | Activity [5]: Active | Activity (NCI-H3255): Non-Toxic | Activity [6]: Active | Activity [7]: inactive | Activity [8]: inactive | Cmax [9]: 500 nM | Activity (HCC827 [10]): Active | Activity [11]: Non-Toxic | Activity [12]: Active | Activity [13]: 100% | Activity [14]: > 75% | Activity [15]: Active | Activity [16]: Active | Activity [17]: Tde | Activity [18]: Active | T1/2 [19]: 3.5 h | %max [20]: > 95% | Activity [21]: Dose-dependent effect | Activity [22]: Active | Activity [23]: Active | Activity [24]: Active | Activity [25]: Active

From ChEMBL document CHEMBL4376874, “Discovery of Potent and Selective Epidermal Growth Factor Receptor (EGFR) Bifunctional Small-Molecule Degraders” (J Med Chem, 2020)
